In ChEMBL document CHEMBL4732078 (Eur J Med Chem, 2021):
One block for each compound: values may come before it. Calls of active or inactive are those of the source. The rule behind the calls is not given here.

Assays:
[1] = molecular target: Phosphatidylinositol 4,5-bisphosphate 3-kinase catalytic subunit alpha isoform (Homo sapiens, UniProt P42336); assay: Inhibition of human PI3Kalpha using PIP2 as substrate in presence of ATP measured after 30 mins by HTRF assay
In short: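 HTRF kit assay. Enzyme incubated with 10 μM PIP2; reaction started by adding ATP and run 30 min at room temperature, then stop solution and detection mix added and luminescence read. Compounds kept as 10 mM DMSO stocks.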

SJRH30 = assay: Antiproliferative activity against human Rh30 cells assessed as reduction in cell viability after 72 hrs by sulforhodamine B assay; type: functional, cell-based; conditions: SJRH30, 72 h
In short: (§1)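 SRB assay. Exponentially growing cells seeded at 3000–5000/well, compounds added serially diluted after 24 h, cultured 72 h. Cells fixed with 10% TCA, stained with SRB, dye dissolved in 10 mM Tris-HCl, absorbance read at 560 nm. Inhibition = (ODcontrol − ODtreated)/ODcontrol × 100%. IC50 is the mean of at least three independent tests.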

[2] = Inhibition of human PI3K p110alpha H1047R mutant/p85alpha using PIP2 as substrate incubated for 30 mins in presence of ATP by HTRF assay
[3] = Inhibition of human PI3Kgamma R459Q mutant using PIP2 as substrate in presence of ATP measured after 30 mins by HTRF assay
NCI-H460 = assay: Antiproliferative activity against human NCI-H460 cells assessed as reduction in cell viability after 72 hrs by sulforhodamine B assay; type: functional, cell-based; conditions: NCI-H460, 72 h; in short: as §1
NCI-H522 = assay: Antiproliferative activity against human NCI-H522 cells assessed as reduction in cell viability after 72 hrs by sulforhodamine B assay; type: functional, cell-based; conditions: NCI-H522, 72 h; in short: as §1
NCI-H358 = assay: Antiproliferative activity against human NCI-H358 cells assessed as reduction in cell viability after 72 hrs by sulforhodamine B assay; type: functional, cell-based; conditions: NCI-H358, 72 h; in short: as §1
NCI-H23 = assay: Antiproliferative activity against human NCI-H23 cells assessed as reduction in cell viability after 72 hrs by sulforhodamine B assay; type: functional, cell-based; conditions: NCI-H23, 72 h; in short: as §1
NCI-H1650 = assay: Antiproliferative activity against human NCI-H1650 cells assessed as reduction in cell viability after 72 hrs by sulforhodamine B assay; type: functional, cell-based; conditions: NCI-H1650, 72 h; in short: as §1
Calu-3 = assay: Antiproliferative activity against human Calu3 cells assessed as reduction in cell viability after 72 hrs by sulforhodamine B assay; type: functional, cell-based; conditions: Calu-3, 72 h; in short: as §1
NCI-H1975 = assay: Antiproliferative activity against human NCI-H1975 cells assessed as reduction in cell viability after 72 hrs by sulforhodamine B assay; type: functional, cell-based; conditions: NCI-H1975, 72 h; in short: as §1
NCI-H226 = assay: Antiproliferative activity against human H226 cells assessed as reduction in cell viability after 72 hrs by sulforhodamine B assay; type: functional, cell-based; conditions: NCI-H226, 72 h; in short: as §1
A549 = assay: Antiproliferative activity against human A549 cells assessed as reduction in cell viability after 72 hrs by sulforhodamine B assay; type: functional, cell-based; conditions: A549, 72 h; in short: as §1
SK-BR-3 = assay: Antiproliferative activity against human SK-BR-3 cells assessed as reduction in cell viability after 72 hrs by sulforhodamine B assay; type: functional, cell-based; in short: as §1
HCC1954 = assay: Antiproliferative activity against human HCC1954 cells assessed as reduction in cell viability after 72 hrs by sulforhodamine B assay; type: functional, cell-based; in short: as §1
ZR-75-1 = assay: Antiproliferative activity against human ZR-75-1 cells assessed as reduction in cell viability after 72 hrs by sulforhodamine B assay; type: functional, cell-based; in short: as §1
SK-OV-3 = assay: Antiproliferative activity against human SK-OV-3 cells assessed as reduction in cell viability after 72 hrs by sulforhodamine B assay; type: functional, cell-based; in short: as §1
BT-474 = assay: Antiproliferative activity against human BT-474 cells assessed as reduction in cell viability after 72 hrs by sulforhodamine B assay; type: functional, cell-based; in short: as §1
PC-3 = assay: Antiproliferative activity against human PC-3 cells assessed as reduction in cell viability after 72 hrs by sulforhodamine B assay; type: functional, cell-based; in short: as §1
LoVo = assay: Antiproliferative activity against human LoVo cells assessed as reduction in cell viability after 72 hrs by sulforhodamine B assay; type: functional, cell-based; in short: as §1
MDA-MB-231 = assay: Antiproliferative activity against human MDA-MB-231 cells assessed as reduction in cell viability after 72 hrs by sulforhodamine B assay; type: functional, cell-based; in short: as §1
T47D = assay: Antiproliferative activity against human T47D cells assessed as reduction in cell viability after 72 hrs by sulforhodamine B assay; type: functional, cell-based; in short: as §1
MCF7 = assay: Antiproliferative activity against human MCF7 cells assessed as reduction in cell viability after 72 hrs by sulforhodamine B assay; type: functional, cell-based; in short: as §1

Phosphatidylinositol 4,5-bisphosphate 3-kinase catalytic subunit alpha isoform, sequence (P42336 whole entry, canonical isoform): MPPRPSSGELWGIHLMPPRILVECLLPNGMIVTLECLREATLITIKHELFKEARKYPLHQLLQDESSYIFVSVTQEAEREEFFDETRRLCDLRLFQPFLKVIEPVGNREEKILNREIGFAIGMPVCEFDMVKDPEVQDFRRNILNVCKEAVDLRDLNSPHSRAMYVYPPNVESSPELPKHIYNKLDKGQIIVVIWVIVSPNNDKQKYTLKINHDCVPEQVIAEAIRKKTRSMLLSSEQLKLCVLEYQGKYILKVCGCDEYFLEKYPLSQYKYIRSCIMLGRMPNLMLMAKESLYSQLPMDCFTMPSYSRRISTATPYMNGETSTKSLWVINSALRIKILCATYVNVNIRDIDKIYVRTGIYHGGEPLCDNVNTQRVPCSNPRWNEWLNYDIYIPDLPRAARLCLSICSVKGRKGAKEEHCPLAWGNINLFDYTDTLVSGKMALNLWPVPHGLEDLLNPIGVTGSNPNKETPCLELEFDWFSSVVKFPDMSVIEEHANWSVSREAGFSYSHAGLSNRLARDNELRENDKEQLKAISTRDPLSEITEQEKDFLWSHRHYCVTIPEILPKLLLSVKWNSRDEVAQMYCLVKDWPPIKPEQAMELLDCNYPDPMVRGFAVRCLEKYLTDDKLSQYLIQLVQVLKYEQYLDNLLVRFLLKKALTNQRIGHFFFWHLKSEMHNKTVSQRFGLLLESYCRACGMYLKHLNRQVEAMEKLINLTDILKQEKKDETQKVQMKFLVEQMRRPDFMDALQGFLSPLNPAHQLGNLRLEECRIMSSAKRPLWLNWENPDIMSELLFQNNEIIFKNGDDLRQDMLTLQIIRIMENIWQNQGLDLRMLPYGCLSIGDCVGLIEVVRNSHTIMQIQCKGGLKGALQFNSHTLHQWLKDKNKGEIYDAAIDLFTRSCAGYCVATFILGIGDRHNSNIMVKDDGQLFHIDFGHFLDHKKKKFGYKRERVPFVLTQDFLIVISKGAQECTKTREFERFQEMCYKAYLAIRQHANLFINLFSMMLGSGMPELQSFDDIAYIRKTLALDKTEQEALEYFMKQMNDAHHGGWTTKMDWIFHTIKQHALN

IC50 [1]: 50.5 nM
Compound: C[C@H]1COCCN1c1nc(-c2cnc(N)cc2C(F)(F)F)nn2cc(CN3CCN(S(C)(=O)=O)CC3)cc12
IC50 (SJRH30): 970 nM

IC50 [2]: 10.9 nM | IC50 [3]: 1670 nM
Compound: Cc1nc(NC(=O)N2CCC[C@H]2C(N)=O)sc1-c1ccnc(C(C)(C)C(F)(F)F)c1 [ALPELISIB]
IC50 (SJRH30): 7600 nM

IC50 [1]: 23.6 nM
Compound: CNC(=O)Nc1cc(C(F)(F)F)c(-c2nc(N3CCOCC3)c3cc(CN4CCN(S(C)(=O)=O)CC4)cn3n2)cn1
IC50 (SJRH30): 150 nM

IC50 [1]: 39.6 nM
Compound: CN(C)C1CCN(C(=O)c2ccc(NC(=O)Nc3ccc(-c4nc(N5CCOCC5)c5cc(CN6CCN(S(C)(=O)=O)CC6)cn5n4)cc3)cc2)CC1
IC50 (SJRH30): 80 nM

IC50 [1]: 17.7 nM
Compound: CS(=O)(=O)N1CCN(Cc2cc3c(N4CCOCC4)nc(-c4cnc(NC(=O)Nc5ccc(F)cc5)cc4C(F)(F)F)nn3c2)CC1
IC50 (SJRH30): 180 nM

IC50 [1]: 244 nM
Compound: CS(=O)(=O)N1CCN(Cc2cc3c(N4CC5CCC(C4)O5)nc(-c4cnc(N)cc4C(F)(F)F)nn3c2)CC1
IC50 (SJRH30): 1780 nM

IC50 [1]: 41.7 nM
Compound: CCNC(=O)Nc1cc(C(F)(F)F)c(-c2nc(N3CCOCC3)c3cc(CN4CCN(S(C)(=O)=O)CC4)cn3n2)cn1
IC50 (SJRH30): 390 nM

IC50 [1]: 67.5 nM
Compound: CN(C)C(=O)c1ccc(NC(=O)Nc2ccc(-c3nc(N4CCOCC4)c4cc(CN5CCN(S(C)(=O)=O)CC5)cn4n3)cc2)cc1
IC50 (SJRH30): 90 nM

IC50 (NCI-H460): 897 nM | IC50 [1]: 105 nM | IC50 (NCI-H522): 1020 nM | IC50 (NCI-H358): 1290 nM | IC50 (NCI-H23): 695 nM | IC50 (NCI-H1650): 2300 nM | IC50 (Calu-3): 2360 nM | IC50 (NCI-H1975): 460 nM | IC50 (NCI-H226): 1080 nM | IC50 (A549): 1640 nM
Compound: CS(=O)(=O)N1CCN(Cc2cc3c(N4CCOCC4)nc(-c4ccc(NC(=O)Nc5ccc(F)cc5)cc4)nn3c2)CC1
IC50 (SJRH30): 230 nM

IC50 (NCI-H460): 1260 nM | IC50 (NCI-H522): 2140 nM | IC50 (NCI-H358): 1330 nM | IC50 (NCI-H23): 936 nM | IC50 (NCI-H1650): 4730 nM | IC50 (Calu-3): 2870 nM | IC50 (NCI-H1975): 703 nM | IC50 (NCI-H226): 5910 nM | IC50 (A549): 2480 nM
Compound: CS(=O)(=O)N1CCN(Cc2cc3nc(-c4cccc5[nH]ncc45)nc(N4CCOCC4)c3s2)CC1 [PICTILISIB]
Activity (SK-BR-3): Active | Activity (HCC1954): Active | Activity (ZR-75-1): Active | Activity (SK-OV-3): Active | Activity (BT-474): Active | Activity (PC-3): Active | Activity (LoVo): Active | Activity (MDA-MB-231): Active | Activity (T47D): Active | IC50 (SJRH30): 478 nM | Activity (MCF7): Active

IC50 [1]: 21 nM
Compound: CCOC(=O)Nc1cc(C(F)(F)F)c(-c2nc(N3CCOCC3)c3cc(CN4CCN(S(C)(=O)=O)CC4)cn3n2)cn1
IC50 (SJRH30): 3270 nM

Compound: CS(=O)(=O)N1CCN(Cc2cc3c(N4CCOCC4)nc(-c4cnc(NC(=O)Oc5ccccc5)cc4C(F)(F)F)nn3c2)CC1
IC50 [1]: 44.4 nM | IC50 (SJRH30): 5070 nM

IC50 [1]: 19.9 nM
Compound: C=CC(=O)Nc1cc(C(F)(F)F)c(-c2nc(N3CCOCC3)c3cc(CN4CCN(S(C)(=O)=O)CC4)cn3n2)cn1
IC50 (SJRH30): 710 nM

IC50 (NCI-H460): 293 nM | IC50 [1]: 41.1 nM | IC50 (NCI-H522): 751 nM | IC50 (NCI-H358): 187 nM | IC50 (NCI-H23): 52 nM | IC50 (NCI-H1650): 344 nM | IC50 (Calu-3): 790 nM | IC50 (NCI-H1975): 25 nM | IC50 (NCI-H226): 106 nM | IC50 (A549): 144 nM
Compound: CN1CCN(C(=O)c2ccc(NC(=O)Nc3ccc(-c4nc(N5CCOCC5)c5cc(CN6CCN(S(C)(=O)=O)CC6)cn5n4)cc3)cc2)CC1
IC50 (SJRH30): 70 nM

IC50 [1]: 55.4 nM
Compound: CS(=O)(=O)N1CCN(Cc2cc3c(N4CCOCC4)nc(-c4cnc(N)cc4C(F)(F)F)nn3c2)CC1
IC50 (SJRH30): 880 nM
